Data as given in the array DNA melting data of Ke et al. (doi:10.1101/2024.01.08.574731).

Columns and labels:
[1] = folding enthalpy; higher = less favourable; fluorescence melt of hairpins on a sequencing array, two-state fit; conditions: sodium 0.088 M
How it was run: (§1)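 Two-state fits, bootstrapped, provided melting temperature and folding enthalpy from Cy3 fluorescence normalised to pre-quench Cy3 and to control constructs. Library hairpins with annealed Cy3 and quencher oligos were imaged on a sequenced MiSeq flow cell in 50 mM Na-HEPES pH 8.0, 25 mM NaCl, at 2.5 °C intervals up to 60 °C. Four replicates were combined with inverse-variance weighting. A 9.35 °C upward shift was applied to fitted temperatures to match UV melts.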

[2] = melting temperature; fluorescence melt of hairpins on a sequencing array, two-state fit, raised by 9.35 °C to match UV melts; conditions: sodium 0.088 M
How it was run: as §1

| Sequence | folding enthalpy [1] | Tm [2] |
| --- | --- | --- |
| GCGATCGTTCGC ((((....)))) | -29 kcal/mol | 50.4 °C |
| GCGATCTCTCGC ((((....)))) | -31.1 kcal/mol | 47.9 °C |
| GCGATGCGAAAGCACAGC ((..(((....)))..)) | -19.2 kcal/mol | 52 °C |
| GCGATGCGAAAGCCTTGC ((.(.((....)).).)) | -25.4 kcal/mol | 36.3 °C |
| GCGATGCGAAAGCGTAGC ((.(.((....)).).)) | -24.6 kcal/mol | 54.8 °C |
| GCGATGCGAAAGCGTGGC ((.(.((....)).).)) | -21.6 kcal/mol | 54.7 °C |
| GCGATGCTCGC ((((...)))) | -14.1 kcal/mol | 54.9 °C |
| GCGATGTATCGC ((((....)))) | -28.2 kcal/mol | 56.7 °C |
| GCGATTACTCGC ((((....)))) | -23.7 kcal/mol | 49.3 °C |
| GCGATTCCTCGC ((((....)))) | -22.4 kcal/mol | 49.5 °C |
| GCGATTCTCGC ((((...)))) | -21.7 kcal/mol | 52 °C |
| GCGATTTATCGC ((((....)))) | -28.4 kcal/mol | 68.7 °C |
| GCGATTTGTCGC ((((....)))) | -23.5 kcal/mol | 54 °C |
| GCGATTTTTCGC ((((....)))) | -27.2 kcal/mol | 53.1 °C |
| GCGCAACGAAAGTTACGC (((.(((....))).))) | -44.9 kcal/mol | 57.5 °C |
| GCGCAACGAAAGTTCCGC (((.(((....))).))) | -30.5 kcal/mol | 49.3 °C |
| GCGCAACGAAAGTTTCGC (((.(((....))).))) | -43 kcal/mol | 52.9 °C |
| GCGCACCGAAAGGTACGC (((.(((....))).))) | -42.3 kcal/mol | 64.3 °C |
| GCGCACCGAAAGGTCCGC (((.(((....))).))) | -37.8 kcal/mol | 55.6 °C |
| GCGCACGAAAGTGACGC ((((((....))).))) | -24 kcal/mol | 63.3 °C |
| GCGCACGAAAGTGGCCGC ((((((....)))..))) | -19.4 kcal/mol | 54.1 °C |
| GCGCACGAAAGTGTACGC ((((((....)))..))) | -23.8 kcal/mol | 53.5 °C |
| GCGCACGGAAACATGCGC (((((.(....).))))) | -37.5 kcal/mol | 59 °C |
| GCGCACTCGAAAGAGCGC (((..(((....)))))) | -23.6 kcal/mol | 57.1 °C |

| Sequence | folding enthalpy [1] | Tm [2] |
| --- | --- | --- |
| GCGCAGCGAAAGCCACGC (((..((....))..))) | -9.86 kcal/mol | 42.4 °C |
| GCGCAGCGAAAGCCGTGC ((.(.((....)).).)) | -9.79 kcal/mol | 46.2 °C |
| GCGCAGCGAAAGCGGTGC ((.(.((....)).).)) | -16.5 kcal/mol | 61.5 °C |
| GCGCAGCGAAAGCTTCGC (((.(((....))).))) | -36.1 kcal/mol | 51.4 °C |
| GCGCAGGGAAACCCGCAC (.((.((....)).)).) | -17 kcal/mol | 37 °C |
| GCGCATCGAAAGATACGC (((.(((....))).))) | -38.6 kcal/mol | 54.5 °C |
| GCGCATGGAAACACGCGC ((((.((....)).)))) | -40.4 kcal/mol | 56.1 °C |
| GCGCATGGAAACATGCAC (.(((((....))))).) | -12.5 kcal/mol | 47.1 °C |
| GCGCATGGAAACGTGCGC (((((.(....).))))) | -41 kcal/mol | 66.6 °C |
| GCGCCACGAAAGTGTCGC (((.(((....))).))) | -41.7 kcal/mol | 63.3 °C |
| GCGCCAGCGAAAGCTCGC (((..(((....)))))) | -8.39 kcal/mol | 45 °C |
| GCGCCAGGAAACCAGCGC ((((..(....)..)))) | -26.4 kcal/mol | 51.4 °C |
| GCGCCAGGAAACCGGCAC (.(((.(....).))).) | -16.6 kcal/mol | 37.4 °C |
| GCGCCCGAAAGGGCCGC ((((((....))).))) | -11.5 kcal/mol | 68 °C |
| GCGCCCGAAAGGGTCCGC ((((((....)))..))) | -14.8 kcal/mol | 56.2 °C |
| GCGCCCGAAAGGGTTCGC ((((((....)))..))) | -17.7 kcal/mol | 54.6 °C |
| GCGCCCTCGAAAGAGCGC (((..(((....)))))) | -32 kcal/mol | 54.3 °C |
| GCGCCGCGAAAGCAGTGC ((.(.((....)).).)) | -19.4 kcal/mol | 53.5 °C |
| GCGCCGCGAAAGCATCGC (((..((....))..))) | -17 kcal/mol | 51.2 °C |
| GCGCCGCGAAAGCGTGGC ((..(((....)))..)) | -14.9 kcal/mol | 51.7 °C |
| GCGCCGCGAAAGCTTCGC (((..((....))..))) | -15.6 kcal/mol | 54.7 °C |
| GCGCCGGGAAACCGGCAC (.(((((....))))).) | -8.63 kcal/mol | 53.4 °C |
| GCGCCTACGAAAGTACGC (((..(((....)))))) | -27.8 kcal/mol | 42 °C |
| GCGCCTCGAAAGAGCGC (((.(((....)))))) | -35.9 kcal/mol | 67.4 °C |

| Sequence | folding enthalpy [1] | Tm [2] |
| --- | --- | --- |
| GCGCCTGGAAACAGGTGC ((.((((....)))).)) | -46.6 kcal/mol | 64.2 °C |
| GCGCCTGGAAACGGGTGC ((.((.(....).)).)) | -46.3 kcal/mol | 52.3 °C |
| GCGCGAGGAAACTCACGC (((.(((....))).))) | -38.2 kcal/mol | 53.8 °C |
| GCGCGCGAAAGCGACCGC ((((((....)))..))) | -16.8 kcal/mol | 54.3 °C |
| GCGCGCGGAAACGCACGC (((.(((....))).))) | -32.6 kcal/mol | 67.8 °C |
| GCGCGCGGAAACGCGCAC (.(((((....))))).) | -7.45 kcal/mol | 65.3 °C |
| GCGCGGCGAAAGCCCTGC ((..(((....)))..)) | -13.5 kcal/mol | 50.1 °C |
| GCGCGGCGAAAGCCTAGC ((..(((....)))..)) | -26.9 kcal/mol | 61.1 °C |
| GCGCGGCGAAAGCGTCGC (((..((....))..))) | -19.8 kcal/mol | 63.2 °C |
| GCGCGGCGAAAGCTACGC (((..((....))..))) | -19.8 kcal/mol | 64.1 °C |
| GCGCGGCGAAAGCTCCGC (((..((....))..))) | -20.3 kcal/mol | 58.3 °C |
| GCGCGTCCGAAAGGACGC (((..(((....)))))) | -5.6 kcal/mol | 67.3 °C |
| GCGCGTGGAAACGTGCGC ((((..(....)..)))) | -40.5 kcal/mol | 64.7 °C |
| GCGCTAACGAAAGTTCGC (((..(((....)))))) | -21.8 kcal/mol | 45.4 °C |
| GCGCTACGAAAGTATCGC (((.(((....))).))) | -42.1 kcal/mol | 53.9 °C |
| GCGCTCCGAAAGGACGC (((.(((....)))))) | -33.6 kcal/mol | 60 °C |
| GCGCTCGAAAGAGGCGC ((((((....))).))) | -29.2 kcal/mol | 67.4 °C |
| GCGCTCGAAAGAGGTCGC ((((((....)))..))) | -25.2 kcal/mol | 47.9 °C |
| GCGCTGCGAAAGCACAGC ((..(((....)))..)) | -17.6 kcal/mol | 49.9 °C |
| GCGCTGCGAAAGCATCGC (((.(((....))).))) | -60.2 kcal/mol | 58.6 °C |
| GCGCTGCGAAAGCTCCGC (((..((....))..))) | -20.5 kcal/mol | 49.4 °C |
| GCGCTGCGAAAGCTGGGC ((.(.((....)).).)) | -24.4 kcal/mol | 62.4 °C |
| GCGCTGCGAAAGCTGTGC ((.(.((....)).).)) | -34.4 kcal/mol | 59.5 °C |
| GCGCTGGGAAACCGGTGC ((.(.((....)).).)) | -42.6 kcal/mol | 51.5 °C |

| Sequence | folding enthalpy [1] | Tm [2] |
| --- | --- | --- |
| GCGCTTCGAAAGAAACGC (((.(((....))).))) | -38.8 kcal/mol | 54.5 °C |
| GCGCTTGGAAACAAGTGC ((.((((....)))).)) | -50.5 kcal/mol | 56.9 °C |
| GCGCTTGGAAACGAGCGC (((((.(....).))))) | -52.1 kcal/mol | 63.8 °C |
| GCGCTTGGAAACGAGTGC ((.((.(....).)).)) | -32.8 kcal/mol | 46.1 °C |
| GCGCTTTCGAAAGAACGC (((..(((....)))))) | -34.8 kcal/mol | 40.1 °C |
| GCGGAACACCGC ((((....)))) | -23.2 kcal/mol | 54.6 °C |
| GCGGAACTCCGC ((((....)))) | -25.7 kcal/mol | 54.9 °C |
| GCGGAAGGAAACCTCCGC (((((.(....).))))) | -33.2 kcal/mol | 54.1 °C |
| GCGGAAGGAAACTCCCGC ((((.((....)).)))) | -36.2 kcal/mol | 50 °C |
| GCGGAAGGAAACTTCTGC ((.((((....)))).)) | -44.6 kcal/mol | 51.4 °C |
| GCGGACGAAAGTCACCGC ((((((....)))..))) | -29.5 kcal/mol | 51.5 °C |
| GCGGACGAAAGTCCTCGC ((((((....)))..))) | -14.4 kcal/mol | 51.2 °C |
| GCGGACGAAAGTCTCCGC ((((((....)))..))) | -25.7 kcal/mol | 51.3 °C |
| GCGGACGGAAACGCCCAC (.((.((....)).)).) | -18.9 kcal/mol | 36.6 °C |
| GCGGAGACGAAAGTCCGC (((..(((....)))))) | -32 kcal/mol | 58.5 °C |
| GCGGAGAGCCGC ((((....)))) | -17.4 kcal/mol | 54.4 °C |
| GCGGAGCGAAAGCTAAGC ((..(((....)))..)) | -12.8 kcal/mol | 54 °C |
| GCGGAGCGAAAGCTATGC ((..(((....)))..)) | -16.5 kcal/mol | 44.5 °C |
| GCGGAGCGAAAGCTTCGC (((.(((....))).))) | -31.2 kcal/mol | 68.6 °C |
| GCGGAGCGAAAGCTTGGC ((..(((....)))..)) | -13.5 kcal/mol | 39.4 °C |
| GCGGAGCTCCGC ((((....)))) | -20.9 kcal/mol | 55.2 °C |
